The source made the active and inactive calls. The rule behind the calls is not given here. Where only a bound is given, the exact number is not on record here.

This note sets out measurements from ChEMBL document CHEMBL3822384, “2-(3-Methoxyphenyl)quinazoline Derivatives: A New Class of Direct Constitutive Androstane Receptor (CAR) Agonists” (J Med Chem, 2016).

In data set [1] the target is T1, Vitamin D3 receptor (Homo sapiens) (UniProt P11473).
T1 sequence (whole entry): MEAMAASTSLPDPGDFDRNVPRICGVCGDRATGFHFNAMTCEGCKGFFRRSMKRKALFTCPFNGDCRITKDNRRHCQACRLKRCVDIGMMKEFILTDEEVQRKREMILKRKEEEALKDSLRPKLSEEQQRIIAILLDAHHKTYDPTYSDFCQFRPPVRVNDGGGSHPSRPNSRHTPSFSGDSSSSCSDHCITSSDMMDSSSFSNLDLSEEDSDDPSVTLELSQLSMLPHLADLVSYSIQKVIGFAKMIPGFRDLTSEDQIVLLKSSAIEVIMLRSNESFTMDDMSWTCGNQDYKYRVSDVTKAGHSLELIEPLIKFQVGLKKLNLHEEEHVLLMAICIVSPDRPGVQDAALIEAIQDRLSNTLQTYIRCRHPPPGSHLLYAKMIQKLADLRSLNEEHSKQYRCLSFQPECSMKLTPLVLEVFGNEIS
Nature of the data set: Agonist activity at VDR in human primary hepatocytes assessed as upregulation of MDR/ABCB1 mRNA expression at 10 uM after 24 hrs by qRT-PCR method. The conditions noted are these: Hepatocyte. The format is cell-based. In general terms: In qPCR the cycle at which signal appears reflects the starting amount.

For the next data set, the target named is T2, Cytochrome P450 2B6 (Homo sapiens, UniProt P20813).
T2 sequence (P20813 whole entry): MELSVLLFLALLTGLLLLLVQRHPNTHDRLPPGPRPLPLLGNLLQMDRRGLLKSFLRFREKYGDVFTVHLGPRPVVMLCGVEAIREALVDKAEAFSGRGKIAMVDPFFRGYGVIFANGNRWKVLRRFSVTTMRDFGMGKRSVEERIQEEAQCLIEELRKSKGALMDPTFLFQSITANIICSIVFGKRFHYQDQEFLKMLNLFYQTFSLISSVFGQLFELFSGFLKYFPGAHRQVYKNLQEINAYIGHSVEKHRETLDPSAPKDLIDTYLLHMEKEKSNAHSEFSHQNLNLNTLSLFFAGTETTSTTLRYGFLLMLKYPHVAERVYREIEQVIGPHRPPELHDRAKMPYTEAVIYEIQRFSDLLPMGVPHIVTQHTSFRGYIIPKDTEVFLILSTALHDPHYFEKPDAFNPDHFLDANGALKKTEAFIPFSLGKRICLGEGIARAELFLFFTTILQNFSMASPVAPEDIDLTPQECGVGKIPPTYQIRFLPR
Nature of the data set: Inhibition of recombinant human CYP2B6 by P450-Glo luminescence assay. It is filed as ADME.

For another data set, the target named is CAR3 (NR1I3) (Homo sapiens, UniProt Q14994, WILDTYPEORMUTANTINASSAY1587668). Nature of the data set: (§1) Agonist activity at human CAR3 expressed in African green monkey COS-1 cells cotransfected with RXRalpha after 24 hrs by CYP2B6-luciferase reporter gene assay. The format is cell-based. The conditions noted are these: human, COS-1 cells expressing human CAR3 and RXRalpha; read-out: Imax. Put shortly: (§2)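 COS-1 cells co-transfected with CYP2B6-luc, low-constitutive-activity CAR3 variant, RXRα (100 ng/well) and pRL-TK; after 24 h stabilization, compound or DMSO (0.1%, v/v) for 24 h. Firefly luciferase normalized to Renilla; fold change relative to vehicle (set to 1), means of three independent experiments.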

The target in data set [2] is Nuclear receptor subfamily 1 group I member 3 (Homo sapiens, UniProt Q14994). The data set is described as §1. The conditions noted are these: for EC50: cos-1; for Activity: human, cos-1, 24 h. It is filed as cell-based. Put shortly:
as §2

The target in data set [3] is T3, Nuclear receptor subfamily 1 group I member 3 (Homo sapiens, UniProt Q14994).
T3 sequence (Q14994 whole entry): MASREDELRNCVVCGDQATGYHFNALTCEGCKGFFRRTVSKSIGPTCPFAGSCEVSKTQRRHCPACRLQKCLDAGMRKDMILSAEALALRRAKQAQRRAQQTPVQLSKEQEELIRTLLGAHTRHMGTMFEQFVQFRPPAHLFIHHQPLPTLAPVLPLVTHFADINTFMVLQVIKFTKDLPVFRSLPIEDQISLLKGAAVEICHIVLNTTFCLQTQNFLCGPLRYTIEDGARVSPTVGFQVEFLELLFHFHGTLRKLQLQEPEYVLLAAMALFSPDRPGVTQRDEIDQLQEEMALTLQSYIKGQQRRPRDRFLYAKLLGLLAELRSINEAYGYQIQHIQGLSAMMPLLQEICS
Kind of data set: Agonist activity at CAR LBD (108 to 348 residues) expressed in human HepG2 cells assessed as receptor binding to PGC1alpha by lanthascreenTR-FRET coactivator assay. Background: In TR-FRET formats the signal depends on donor and acceptor labels being close together.

The target in a further data set is T4, Vitamin D3 receptor (Homo sapiens, UniProt P11473).
T4 sequence (P11473 whole entry): T1 sequence (whole entry)
Nature of the data set: Agonist activity at VDR expressed in human HuH7 cells after 24 hrs by pDR3-luciferase reporter gene assay. The format is cell-based, Huh-7.

Another data set deals with HepG2. Kind of data set: Cytotoxicity against human HepG2 cells assessed as cell viability after 24 hrs by MTS assay. It is filed as cell-based. The conditions noted are these: hepg2, 24 h.
For data set [4], the target named is T5, Nuclear receptor subfamily 1 group I member 2 (Homo sapiens, UniProt O75469).
T5 sequence (O75469 whole entry): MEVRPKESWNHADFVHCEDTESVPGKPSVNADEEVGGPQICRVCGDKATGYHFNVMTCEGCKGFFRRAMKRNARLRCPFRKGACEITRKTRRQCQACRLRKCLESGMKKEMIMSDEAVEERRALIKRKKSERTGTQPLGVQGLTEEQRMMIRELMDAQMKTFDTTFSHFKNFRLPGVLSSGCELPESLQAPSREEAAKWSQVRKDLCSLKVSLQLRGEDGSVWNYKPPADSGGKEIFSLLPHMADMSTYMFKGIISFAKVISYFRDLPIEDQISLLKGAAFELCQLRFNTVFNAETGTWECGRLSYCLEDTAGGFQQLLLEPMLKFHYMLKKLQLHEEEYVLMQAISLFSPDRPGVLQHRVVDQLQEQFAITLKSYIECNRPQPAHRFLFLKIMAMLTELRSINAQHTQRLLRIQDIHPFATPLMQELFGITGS
Kind of data set: Agonist activity at PXR in human primary hepatocytes assessed as upregulation of MDR/ABCB1 mRNA expression at 10 uM after 24 hrs by qRT-PCR method. The format is cell-based, Hepatocyte.

Another data set has as its target Cytochrome P450 2C9 (Homo sapiens, UniProt P11712). Kind of data set: Inhibition of recombinant human CYP2C9 by P450-Glo luminescence assay. It is filed as ADME.

Sequence of Cytochrome P450 2C9 (P11712 whole entry): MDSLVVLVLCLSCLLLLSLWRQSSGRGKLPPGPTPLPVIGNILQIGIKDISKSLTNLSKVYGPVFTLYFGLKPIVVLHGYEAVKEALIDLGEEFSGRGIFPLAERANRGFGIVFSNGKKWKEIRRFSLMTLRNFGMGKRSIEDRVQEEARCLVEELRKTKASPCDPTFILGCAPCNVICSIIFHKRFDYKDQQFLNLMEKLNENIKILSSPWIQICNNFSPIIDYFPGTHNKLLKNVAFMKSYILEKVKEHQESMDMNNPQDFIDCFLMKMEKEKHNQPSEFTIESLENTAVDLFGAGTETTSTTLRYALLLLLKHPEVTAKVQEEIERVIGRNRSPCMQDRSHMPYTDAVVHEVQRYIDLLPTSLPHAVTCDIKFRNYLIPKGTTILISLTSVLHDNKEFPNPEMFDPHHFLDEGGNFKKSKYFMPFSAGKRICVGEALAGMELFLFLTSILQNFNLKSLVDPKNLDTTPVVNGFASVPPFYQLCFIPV

As usually defined, the IC50 is the concentration needed to halve the response being measured. One may read the EC50 as the concentration needed to bring the measured effect to its halfway point. On to `COc1cccc(-c2nc(OC)c3ccccc3n2)c1`, for which the outcome in [1] was Active. Also, the IC50 at Cytochrome P450 2B6 was 36.2 µM; on Cytochrome P450 2C9, 5.03 µM. Besides, the Emax at 24 h on CAR3 (NR1I3) was found to be 462%. In addition, the EC50 in data set [2] came out at 4.91 µM; in [3], 2.07 µM; on Vitamin D3 receptor it was 1.95 µM. For the same compound, the Activity entry in [2] was “Dose-dependent effect”; with HepG2 it was “Non-toxic”; in data set [4], “Active”.
Regarding `COc1cccc(-c2nc3ccccc3c(=S)[nH]2)c1`, the result in data set [1] was Active. The results for the IC50 on Cytochrome P450 2B6 and at Cytochrome P450 2C9 were 35.7 µM and 11 µM, respectively. For the same compound, the Emax at 24 h on CAR3 (NR1I3) stood at 333%. Also, the EC50 in data set [2] was determined as 6.12 µM; in data set [3], 0.69 µM; on Vitamin D3 receptor, 0.51 µM. The results for the Activity result (in [2]; in the data set on HepG2; in [4]) were “Dose-dependent effect”, “Non-toxic” and “Active”, respectively.
Turning to `COc1cccc(-c2nc(SC)c3ccccc3n2)c1`, in data set [1], the outcome was Active. Moreover, the IC50 on Cytochrome P450 2B6 amounted to 31.8 µM; at Cytochrome P450 2C9 it was 4.19 µM. The Emax at 24 h on CAR3 (NR1I3) came out at 158%. The EC50 in [2] is 4.04 µM; in data set [3] it was 5.12 µM; on Vitamin D3 receptor, more than 3 µM. Further, the figures for the Activity entry (in [2]; in the data set on HepG2; in data set [4]) were “Dose-dependent effect”, “Non-toxic” and “Active”, respectively.
